Measurements from ChEMBL document CHEMBL4513216, “Probing the Open Global Health Chemical Diversity Library for Multistage-Active Starting Points for Next-Generation Antimalarials” (ACS Infect Dis, 2020).

Test: Toxicity liver stage against HepG2, at 10uM
Assay type: cell-based
Set-up: test concentration 10 uM, cell line HepG2-A16-CD81EGFP
Details: human, HepG2-A16-CD81EGFP cells; read-out: INHIBITION
Outline: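 Uninfected HepG2-A16-CD81EGFP cells, 3 × 10^3 per well, 1536-well, plated on prespotted compound at 10 μM final, parasite-free screening media added to match infected plates; puromycin 10 μM positive, DMSO 0.5% negative; run in parallel with 48 h PbLuc assay at 37 °C, 5% CO2; viability by CellTiter-Glo luminescence, normalized to controls.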

SMILES | cytotoxicity at 10 µM [%]
COCC(=O)N[C@H]1C[C@@H](Cc2cc(CN3CCCCC3)on2)C1(C)C | -8.12
Cc1cccc(CNC[C@H]2Cn3ccnc3CO2)n1 | 3.15
CCOc1cc(N2CCN(C(=O)c3ccc(OC)cc3)CC2)nc(C)n1 | -10.2
Cc1ccc(-c2csc3c(=O)[nH]c(N4CCCC(C(N)=O)C4)nc23)cc1 (stereo not given) | -3.09
Cc1ccc(S(=O)(=O)NCC(O)c2ccoc2)s1 (stereo not given) | -8.18
CCn1c2c(ccc1=O)CC(N)CC2 (stereo not given) | -1.72
O=C(NCC1CC1)C1CCC2(CCNCC2)C1 (stereo not given) | 1.91
CC[C@@H]1N(CC2CCC2)CCC[C@]12CCC(=O)N2Cc1ccncc1 | 7.12
CCN1CCC2(CC1)CN(CCO)c1ccccc12 | -0.173
CCc1cnc(N2C[C@H]3CN(Cc4ccc(OC)cc4)C(=O)[C@H]3C2)nc1 | 11.6
COCCN1CCC2(CC1)CC(CC(N)=O)c1ccc(F)cc12 (stereo not given) | 8.98
O=C(c1cnccn1)N1CCCC2(CCCN2Cc2cccnc2)C1 (stereo not given) | -1.01
CO[C@@H]1CCN(c2ncccn2)[C@H]1Cc1ccccc1 | -0.651
O=C1CC(c2ccsc2)c2sc(C(=O)O)c(-c3ccc(F)cc3)c2N1 (stereo not given) | 4.4
COc1ccc(-n2ncc(C(=O)NCC3COC(C)(C)O3)c2N)cc1 (stereo not given) | 3.97
O=C(CCn1cc(Cl)cn1)Nc1ccc2c(c1)OCCO2 | -2.18
Cn1nc(C(=O)N2CCOCC2)cc1C(=O)Nc1ccc(Cl)cc1Cl | -7.41
Cc1ccnn1C(C)C(=O)Nc1cc(-c2ccncc2)[nH]n1 (stereo not given) | -10.7
Cc1cc(-c2ccc(=O)n(C3CCN(S(C)(=O)=O)CC3)n2)c(C)o1 | 3.62
O=C(O)[C@@H]1CCN(C(=O)c2ccccn2)[C@@H]1c1ccc(F)cc1 | 4.16
CC(C)N1CCC(c2n[nH]cc2S(C)(=O)=O)CC1 | -7.22
CC(=O)N1CCN(C(=O)C2CCN(c3cccnn3)C2)CC1 (stereo not given) | -17.6

SMILES | cytotoxicity at 10 µM [%]
CCC(CC)C(=O)N1CCN(Cc2cc(-c3ccncc3)nn2C)CC1 | -27.9
CCNc1nnc(SCc2nnc(C(C)(C)C)o2)s1 | -1.79
COc1cccc(C(C)N2CCN(S(=O)(=O)CCCF)CC2)c1 (stereo not given) | 2.5
CC(C)CNC(=O)Nc1cccc(OCC#N)c1 | -0.353
CN(CC(=O)Nc1nc2c(s1)CCC2)C(=O)c1cccs1 | -10.3
CCn1nc(C)c(CNC(=O)NCC(C)(O)c2ccc(C)o2)c1C (stereo not given) | 10.5
COc1c(C)cnc(CNC(=O)c2cnc3onc(C)c3c2)c1C | 26.3
c1ccc(NCc2cccc(OCCN3CCOCC3)c2)nc1 | 0.174
O=C(NCc1ccccc1CN1CCCC1=O)Nc1nncs1 | -2.82
CCc1noc(C)c1C(=O)Nc1cnn(CC(=O)NC2CCCC2)c1 | -3.08
O=C(NCc1cccc(F)c1)NC1CCCN(c2ncccn2)C1 (stereo not given) | -0.7
CCOc1ncccc1NC(=O)c1cc(C)sc1C | -6.81
CC(C)CC(=O)N1CCCC1c1ccsc1 (stereo not given) | 2.96
Cc1cc(N2CCOCC2)ccc1NC(C)c1nc(C(C)C)no1 (stereo not given) | -12.3
CC(C)c1nc2c(n1C)CCN(CCS(=O)(=O)c1ccccc1)C2 | 5.11
COC(=O)c1ccccc1NS(=O)(=O)c1c(C)nn(C)c1C | -4.12
Cc1cc(NCC(=O)NCC(F)(F)F)nc(-c2ccncc2)n1 | 6.45
CC(C)c1nnc(CN(C)C(c2ccc(F)cc2)c2cccnc2)o1 (stereo not given) | 4.11
Cc1c(Cl)cccc1S(=O)(=O)NCc1cnc(N(C)C)n1C | -6.31
NC(=O)CN(Cc1ccc(Br)cc1)C(=O)c1cccnc1 | 9.49
Cc1cccc(NC(=O)N(CCC(F)(F)F)C[C@H](O)CO)c1 | 4.3
CCCn1ccc2cc(NC(=O)CC3CCCO3)ccc21 (stereo not given) | -3.45

SMILES | cytotoxicity at 10 µM [%]
COc1ccccc1CN(Cc1nc(CC(C)C)no1)C1CC1 | 4.93
CC(O)CN1CCN(C(=O)CCOc2ccccc2F)CC1 (stereo not given) | 3.66
Cc1nc(C2CCCN2C(=O)CCCOc2cccc(F)c2)no1 (stereo not given) | 5.09
Cc1ccc(C(=O)NCCS(C)(=O)=O)c(=O)[nH]1 | -9.32
CC(=O)Nc1c(C)cnn1Cc1cc(F)ccc1F | 25.3
FC(F)(F)COCCN1CCCC(c2noc(C3CC3)n2)C1 (stereo not given) | 3.3
O=C(NCc1ccccc1CN1CCC(O)CC1)Nc1ccncc1 | -13.1
Fc1ccc2c(c1)C(NCc1nnc3n1CCCCC3)CCCO2 (stereo not given) | -9.52
Cc1cc(CN(C)C(=O)C2CCCN(C(=O)c3cccs3)C2)no1 (stereo not given) | -17
CS(=O)(=O)NCC1CCCN(C(=O)Nc2cccnc2N2CCCC2)C1 (stereo not given) | 3.85
CC(C)NC(=O)Nc1ccc(CS(=O)(=O)C(C)(C)C)cc1 | -1.97
COCCN1C(=O)CC(N2CCN(c3ccc(OC)cc3)CC2)C1=O (stereo not given) | -12.6
O=C(O)c1cc(-c2cncnc2)cc(S(=O)(=O)N2CCCCCC2)c1 | 5.38
CCC(=O)N1CCCC(c2nc(-c3cccnn3)no2)C1 (stereo not given) | -6.45
O=C(O)[C@@H]1CN(C(=O)CSCC2CC2)C[C@H]1c1ccncc1 | -17.6
CN(C)S(=O)(=O)NCc1cccnc1Oc1ccc(F)c(F)c1 | 3.05
CCc1ccc(CN2CCC(c3ccccc3C(=O)O)C2)nc1 (stereo not given) | 1.69
CCC(=O)N1CCCC(C(=O)NCc2noc(Cc3ccccc3)n2)C1 (stereo not given) | -1.15
CCn1c(CN(C)C)nnc1C1CCN(Cc2ccc(Cl)cc2F)CC1 | -2.53
Cc1ccc(N2CCC(C(=O)O)(n3ccc(C(C)C)n3)CC2)nn1 | -3.64
COc1ccnc(N2CCC3(CC2)[C@H](O)C[C@@H]3OCCN(C)C)n1 | 1.03
COc1ccccc1-n1nc(CC(C)C)nc1Cc1nnc(N)s1 | 6.17

SMILES | cytotoxicity at 10 µM [%]
Cc1c(NC(=O)N(C)CCCc2cnn(C)c2)cnn1C | -1.23
NC(=O)N1CCCC(c2nc(-c3cccnn3)no2)C1 (stereo not given) | -1.31
CCC[C@H]1CN(C(=O)CCn2ccccc2=O)C[C@@H]1NS(C)(=O)=O | 5.35
CC(C)S(=O)(=O)N1CCCC(c2cccc(C(=O)O)c2)C1 (stereo not given) | -2.18
Cc1ccc(C2(CN(C)Cc3snnc3C)CCNCC2)nc1 | -0.355
Cc1nc(-c2c(-c3ccccc3)ncn2[C@H]2C[C@@H](C(=O)O)N(C)C2)co1 | 0.024
CNCCN1C(=O)CC[C@H]2CN(c3ncc(F)cn3)CC[C@H]21 | 1.68
O=C(O)c1cc2n(n1)CCCN(C(=O)CCc1c[nH]c3ccccc13)C2 | 3.77
CC(c1nccs1)N(C)Cc1ccc(CCC(C)(C)O)cc1 (stereo not given) | 2.55
COCCN1CCCC2(CCN(c3cc(C)c(C#N)c(C)n3)C2)C1=O (stereo not given) | 2.7
CCCn1cc(-c2cc(C(=O)N(C)C)c3cccc(C)c3n2)cn1 | 5.11
CN(Cc1cnc(N)nc1)CC1CCCN(CCc2ccc(Cl)cc2)C1 (stereo not given) | -0.849
COCCN(Cc1sccc1C)C(=O)C1CCN(C(C)C)CC1 | -2.72
N#Cc1cccc(C(=O)N2CCCC(C(=O)CCc3ccccc3)C2)c1 (stereo not given) | 0.488
CS(=O)(=O)NCCC1CN(Cc2ccccc2F)CCO1 (stereo not given) | -7.31
Cc1cc(C)c2nc(CN[C@H]3CCCNC3)cc(O)c2c1 | 4.09
CCS(=O)(=O)N1CCN(c2cc(-n3cnc(C)c3C)nc(C)n2)CC1 | 0.599
Cc1nc(N2CCCCC2)ncc1C(=O)N1CC(C)(C)[C@@](C)(O)C1 | 1.41
COc1cccc(CN2CCC(c3nccn3C(C)C)CC2)c1 | -8.37
Cc1cc(C)c(C(=O)N2CCOCC2c2c(C)n[nH]c2C)o1 (stereo not given) | -4.01
CN(Cc1ccccc1)CC(O)Cn1cnc2cc(F)ccc2c1=O (stereo not given) | -5.28
O=C(NCC1CCOC1)Nc1ccc(Oc2cccc(F)c2)nc1 (stereo not given) | -5.01

SMILES | cytotoxicity at 10 µM [%]
Cc1ccc(-c2cc(C(=O)NCCN3CCCS3(=O)=O)[nH]n2)cc1 | -7.57
O=S(=O)(CCN1CCCCC1Cn1cncn1)c1ccccc1 (stereo not given) | 10.4
CCc1n[nH]c(C2CN(C(=O)c3cnn(CC)c3)CCO2)n1 (stereo not given) | -2.87
Cc1nc(CN(C)C2CCN(CCc3ccc4c(c3)CCO4)C2)no1 (stereo not given) | -12
CN(Cc1coc(-c2ccccc2)n1)CC1CCCN1c1cccnn1 (stereo not given) | -10.4
CCc1nc(CN2CCCN(C(=O)c3occc3C)CC2)cs1 | -21.9
O=C(NCCn1nc2ccccn2c1=O)c1cc(-c2ccccc2)[nH]n1 | -28.5
Cc1cn2nc(N3CCCC3Cn3cncn3)sc2n1 (stereo not given) | -18.3
O=C(CCSc1ccccc1)NS(=O)(=O)c1ccc2c(c1)OCCO2 | -5.69
CC(=O)N1CCN(C(=O)CCCc2nc(C(C)C)no2)CC1 | -9.34
COc1ccc(OCCN(C)C(=O)NC(C)c2nncn2C)cc1 (stereo not given) | 1.08
CO[C@H]1CCN(S(=O)(=O)c2cn(C)cn2)[C@H]1Cc1ccccc1 | 6.19
O=C(NC1COC2(CCN(Cc3ccccn3)CC2)C1)c1ccccn1 (stereo not given) | -4.74
Cn1cncc1C(=O)N1CCOC2(COCCN(CC3CC3)C2)C1 (stereo not given) | 9.17
CCN1CC2(CC1=O)CN(Cc1ccccn1)CCN(C(C)=O)C2 (stereo not given) | -1.07
COCC1CN(Cc2ccc(C)o2)Cc2nnn(CC3CC3)c21 (stereo not given) | -9.96
O=C(NCC1CC1)c1n[nH]c2c1CNCC2 | 4.14
c1ccc(CN2CCN3C[C@H](Oc4cncnc4)C[C@H]3C2)nc1 | -99.8
CNC(=O)[C@@H](C1CCCCC1)N1CCC[C@H]1C(=O)N(C)CCN(C)C | -0.39
Cc1ccc(CN2CC[C@@H](NS(C)(=O)=O)[C@@H]2Cc2ccncc2)o1 | -3.18
CN(C)C(=O)CN1CC[C@H]2[C@H]1CCN2c1ncccn1 | 8.28
CCn1cc(-n2cc3nc(N)[nH]cc-3c2=O)cn1 | 3.15
